Assay outcomes from PubChem BioAssay.
Most compounds without a hit are left out; they make up all but 4.7% or so of the library.
Jurkat NFkB inh – inhibitors of the PMA/ionomycin-induced NF-kB reporter in Jurkat cells; 330,000 compounds, 0.53% hits; inhibition, % at 4 µM; PMA/ionomycin-induced NF-kB luciferase reporter, luminescence; AID 435003; in the data active means inhibition above about 50%
VIM-2 inhibitor – inhibitors of Pseudomonas aeruginosa VIM-2 metallo-beta-lactamase. purified VIM-2, nitrocefin hydrolysis, epi-absorbance fluorescence. inhibition, % at 5.6 µM. 290,000 compounds, 0.89% hits. AID 1527;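 active means inhibition above the mean of all tested compounds plus 3 SD, cutoff set per screening run, cut at about 7.5% in these data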;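 further: red hydrolysis product quenches plate fluorescence so inhibitors raise well fluorescence; 0% = enzyme with DMSO and 100% = DMSO without enzyme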
Mdm2-MdmX inh – human Mdm2/MdmX binding inhibition | O15151+Q00987 | SaOS-2 split-luciferase Mdm2/MdmX complementation, luminescence | inhibition, % at 8 µM | 330,000 compounds, 3% hits | AID 485346;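 active means inhibition of at least 50% at 8 µM in the primary screen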
Target sequence (O15151 whole entry, looked up): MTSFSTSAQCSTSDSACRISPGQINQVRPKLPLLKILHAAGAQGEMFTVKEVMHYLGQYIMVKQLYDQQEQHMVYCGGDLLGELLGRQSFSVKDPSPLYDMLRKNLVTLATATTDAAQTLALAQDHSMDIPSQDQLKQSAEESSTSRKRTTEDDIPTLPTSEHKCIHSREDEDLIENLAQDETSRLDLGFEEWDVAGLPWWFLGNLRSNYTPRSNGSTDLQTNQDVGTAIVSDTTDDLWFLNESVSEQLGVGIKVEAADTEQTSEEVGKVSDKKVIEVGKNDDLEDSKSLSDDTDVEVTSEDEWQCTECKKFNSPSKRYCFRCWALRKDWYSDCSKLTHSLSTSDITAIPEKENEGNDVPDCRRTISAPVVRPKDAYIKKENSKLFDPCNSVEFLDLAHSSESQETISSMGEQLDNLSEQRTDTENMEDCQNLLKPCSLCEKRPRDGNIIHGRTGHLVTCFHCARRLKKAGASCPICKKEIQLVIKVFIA
Target sequence (Q00987 whole entry, looked up): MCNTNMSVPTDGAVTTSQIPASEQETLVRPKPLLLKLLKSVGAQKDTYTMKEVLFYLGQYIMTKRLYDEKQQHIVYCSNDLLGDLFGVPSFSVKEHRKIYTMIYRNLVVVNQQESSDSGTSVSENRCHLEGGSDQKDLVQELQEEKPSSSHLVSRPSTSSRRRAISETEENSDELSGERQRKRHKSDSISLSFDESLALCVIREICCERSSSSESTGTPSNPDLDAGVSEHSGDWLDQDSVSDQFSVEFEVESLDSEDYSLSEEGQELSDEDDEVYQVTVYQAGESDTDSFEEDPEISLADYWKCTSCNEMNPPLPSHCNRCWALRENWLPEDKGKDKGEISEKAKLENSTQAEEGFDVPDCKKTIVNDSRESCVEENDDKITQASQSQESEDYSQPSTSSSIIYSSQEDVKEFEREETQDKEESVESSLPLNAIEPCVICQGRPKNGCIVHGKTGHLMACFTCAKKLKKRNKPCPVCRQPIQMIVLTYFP
697 NFkB inh – inhibitors of the PMA/ionomycin-induced NF-kB reporter in 697 B cells; 330,000 compounds, 0.33% hits; 697 B-cell NF-kB luciferase reporter, 16 h; inhibition, % at 4 µM; in the data active means inhibition above about 35%
IMP-1 inhibitor – blocks Pseudomonas aeruginosa IMP-1 metallo-beta-lactamase | AID 1556 | inhibition, % at 5.6 µM | purified IMP-1, nitrocefin hydrolysis, epi-absorbance fluorescence | 290,000 compounds, 0.45% hits;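 active means inhibition above the mean plus 3 SD of all compounds in the same screening run, cut at about 4.5% in these data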;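 further: 0% = IMP-1 with DMSO and 100% = DMSO wells lacking enzyme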
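assay system = purified recombinant IMP-1 metallo-beta-lactamase enzyme | schedule = 15 min preincubation plus 25 min reaction at 25 °C | signal = Epi-absorbance fluorescence, 480 nm excitation, 530 nm emission | read-out basis = percent inhibition from optical density relative to buffer-blank wells | controls = IMP-1 with DMSO as 0%, enzyme-free DMSO as 100%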
aSyn UTR inh – MLPCN primary screen, SNCA 5' untranslated region; inhibition, % (tested at 7.5 µM); 300,000 compounds, 0.82% hits; alpha-synuclein 5'UTR reporter, inhibitor activity; in the data active means inhibition above about 60%; inconclusive means no clear call, values can overlap the other calls;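 further: H4 neuroglioblastoma cells stably carrying SNCA 5'UTR luciferase fusion; 0% = DMSO wells and 100% = positive control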
Jurkat NFkB conf – inhibitors of the PMA/ionomycin-induced NF-kB reporter in Jurkat cells, retest. shares compounds with Jurkat NFkB inh. Jurkat NF-kB luciferase, 16 h. inhibition, % at 4 µM. 2,700 compounds, 27% hits. AID 435020;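 active means inhibition reaching about 45% at 4 µM in either replicate, limit read from the data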;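 further: plate controls were PMA/ionomycin stimulated DMSO wells for no effect and unstimulated DMSO wells for full effect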
An asterisk follows results filed as active; ? = inconclusive; / = no result given.

SMILES	Jurkat NFkB inh	VIM-2 inhibitor	Mdm2-MdmX inh	697 NFkB inh	IMP-1 inhibitor	aSyn UTR inh	Jurkat NFkB conf
CCOc1ccccc1NC(=O)CSc1nnnn1C1CCCC1	1.9	0.1	18.4	8.1	-4.4	9.2	/
O=C(CCC(=O)Nc1ccccc1Cl)NNC(=O)COc1ccc([N+](=O)[O-])cc1	2.8	/	17.1	18.6	/	/	/
Cc1ccn(CC(=O)N2CCCC(N3CCN(c4ccccc4F)CC3)C2)n1 (stereo unspecified)	-0.1	-1.8	13.4	-8.4	-1.6	15.8	/
O=C(Nc1ccc(Cc2ccncc2)cc1)c1ccc(S(=O)(=O)N2CCCC2)cc1	50.2*	0.4	1.0	3.2	-0.6	22.6	47.1*
CCOC(=O)c1sc(=N)n(-c2ccc(OC)cc2)c1C	-29.5	-2.5	-27.0	-29.7	-2.2	-8.3	/
CCN(CC)c1ccc(NC(=O)CSc2nc(C3CC3)nc3ccccc23)cc1C	59.0*	-2.1	49.1	-16.0	-2.2	-54.5	9.8
COc1ccc(-c2cc(C(=O)Nc3cc(C)nn3-c3ccccc3)no2)cc1	-1.8	-2.3	5.4	15.2	-0.5	-16.0	/
COc1cc(/C=N/NS(=O)(=O)c2ccc(C)cc2)ccc1OCc1ccc(C(=O)O)cc1	62.9*	3.5	49.8	-8.5	1.6	84.2*	27.6
NNC(=O)c1ccc2c(c1)S(=O)(=O)NNC2=O	2.0	-2.4	-5.1	2.0	-3.1	-5.1	/
CCOC(=O)c1sc(NC(=O)Nc2ccccc2)cc1C	-171.0	2.6	-163.4	-233.5	0.7	-47.7	-138.8
CNC(=S)N/N=C/c1ccc(-c2cccc(C(=O)O)c2)o1	-10.2	-1.9	20.9	-30.7	-2.1	14.7	/
C=CCN1C(=O)C(Cc2ccccc2Cl)SC1=Nc1ccc(C(=O)O)cc1 (stereo unspecified)	-1.7	0.5	9.4	22.7	-1.2	6.9	/
CC(=O)NCc1nc2ccccc2n1Cc1ccccc1C	-0.6	-0.9	-6.6	-2.6	-2.3	32.0	/
CC(C)C[C@H](NC(=O)c1[nH]cnc1C(=O)N[C@@H](Cc1ccccc1)C(=O)OC(C)(C)C)C(=O)OCc1ccccc1	-8.6	-0.4	17.8	-54.2	-1.7	40.0	/
COc1ccc2oc(=Nc3cc(F)ccc3F)c(C(N)=O)cc2c1	65.3*	0.2	48.6	-63.8	-2.4	-176.0	24.8
CCOc1ccc(-n2nc3c(=O)n(CCN4CCCCC4)nc(C)c3c2C)cc1	-7.2	-4.9	12.5	-6.4	-3.5	2.4	/
Cc1nn(-c2ccccc2)c(C)c1/C=N/n1c(-c2ccccc2Br)n[nH]c1=S	3.6	-2.5	-1.6	-18.8	-5.2	0.3	/
COc1ccc(-c2cc(C(=O)O)c3ccccc3n2)c(OC)c1	6.9	-1.4	-3.8	12.4	-1.5	2.1	/
CCOc1ccc(S(=O)(=O)N2CCN=C2c2ccccc2)cc1	54.2*	-1.1	46.2	-65.1	-3.6	-27.4	12.3
Cc1cccn2cc(-c3ccc(F)cc3)nc12	-167.1	1.6	-105.2	-198.0	-1.8	-88.0	-92.8
CC(C)N(Cc1ccccc1)C(=O)CN1C(=O)NC2(CCCCCC2)C1=O	3.6	/	-20.6	21.7	/	/	/
CC(=O)Nc1sc2c(c1C#N)CCCC2	-16.7	-2.8	-10.6	7.8	-4.7	-18.2	/
Cc1ccc(-c2nc(CS(=O)CC(=O)NCCN3CCCCCC3)c(C)o2)cc1 (stereo unspecified)	21.1	0.0	-8.9	1.6	-0.3	20.3	/
CC(C)(C)c1csc(Sc2ccc([N+](=O)[O-])cn2)n1	81.4*	-3.4	30.0	3.8	-2.8	-29.0	39.7
Cc1ccc(NC(=O)c2cc3c(s2)CCCC3)cc1	-143.6	-2.1	-325.8	-146.3	-2.4	-192.7	/
SMILES	Jurkat NFkB inh	VIM-2 inhibitor	Mdm2-MdmX inh	697 NFkB inh	IMP-1 inhibitor	aSyn UTR inh	Jurkat NFkB conf
Cc1cccc(C(=O)NCc2nnc(SCC(=O)Nc3nncs3)n2C)c1	-1.1	0.5	0.8	0.7	0.2	-6.2	/
Cc1cc2nc(/C=C/c3nc4cc(C)c(C)cc4[nH]3)[nH]c2cc1C	/	-1.9	/	/	1.5	-9.1	/
Cc1ccc(S(=O)(=O)N2CCCCC2)cc1NC(=O)Cc1c[nH]c2ccccc12	65.7*	-0.9	22.2	-78.5	-3.5	20.7	20.8
COc1ccc2ccc(O)c(CN3CCN(S(=O)(=O)c4cc([N+](=O)[O-])ccc4C)CC3)c2c1	-6.8	/	26.3	20.5	/	/	/
COc1ccc(NC(=O)C(=S)NC2CCCCC2)cc1	-156.3	-0.4	-182.9	-140.9	-1.6	-125.0	-48.7
C=CCc1cccc(/C=N/NC(=O)c2ccccc2Br)c1O	5.8	-1.8	38.3	2.5	-2.5	2.4	/
S=C(c1ccc(-c2ccc(Br)cc2)o1)N1CCCCC1	-174.8	-0.5	-226.4	-180.5	-1.0	-201.4	-114.8
CC(=O)COc1ccc2c3c(c(=O)oc2c1)CCCC3	-17.4	6.2	9.8	9.2	-1.6	-27.8	/
O=C(NC1CCCCC1)c1cc([N+](=O)[O-])ccc1N1CCCCC1	-0.1	-2.6	3.7	-6.3	-1.4	1.9	/
Cc1cccc(N/C(=N\S(=O)(=O)c2ccccc2)C(F)(F)F)c1	-10.4	-1.5	8.4	7.0	-2.1	-28.9	/
COC(=O)c1c(-c2ccc(C)cc2)csc1NC(=O)Cc1ccc(OC)c(OC)c1	/	-2.4	/	/	-0.3	29.5	/
COc1cccc2cc(-c3csc(NC(=O)CCC(=O)NCCCN4CCC(C)CC4)n3)c(=O)oc12	-157.9	2.1	-91.9	-237.4	-0.5	16.2	-103.8
CCC1=Nc2cc(C(=O)NCC3CCCO3)ccc2Sc2ccc(Br)cc21 (stereo unspecified)	45.2	-1.9	43.2	-16.3	-0.4	-59.4	/
NC(=O)C1CCCN(Cc2c(C(=O)N3CCc4ccccc4C3)nc3ccc(Cl)cn23)C1 (stereo unspecified)	4.5	-0.2	9.5	0.1	-0.3	11.5	/
COc1ccc(NC(=S)N/N=C2\CC(C)(C)Oc3ccc(OC)cc32)cc1	3.0	-1.9	26.6	7.9	-1.2	39.8	/
CC1(C)Cc2c(cnn2-c2ccc(F)cc2)C(NC(=O)c2ccco2)C1 (stereo unspecified)	8.5	-3.0	1.0	-6.9	-3.1	7.5	/
COc1ccc(S(=O)(=O)Nc2ccccc2C)cc1	12.6	-2.3	29.1	-30.4	-0.5	15.9	/
Cc1ccnc(NC(=S)NC(=O)c2cccs2)c1	-201.0	0.3	-84.8	-181.4	-1.2	-270.4	-82.6
COc1ccccc1OCC(=O)NNC(=O)C1CCN(c2ncnc3sc(C)c(C)c23)CC1	0.1	/	31.7	3.5	/	/	/
Clc1cc(/C=N\NC2=NCCN2)cc(Cl)n1	9.6	/	24.2	8.7	/	-26.3	/
NC1(C#Cc2ccc3c(=O)c4ccccc4sc3c2)CCCCC1	-3.4	/	32.9	-80.5	/	/	/
O=C(NCc1nnc2c(C(F)(F)F)cc(Cl)cn12)c1ccc(Br)o1	-3.0	-0.2	32.4	6.0	-1.9	10.7	/
